Calls of active or inactive are those of the source. No cut-off for these calls is given here.
Legend:
Carboxypeptidase A1 = target: T1, Carboxypeptidase A1 (Bos taurus, UniProt P00730); experiment: Inhibition of bovine pancreas carboxypeptidase A using N-(4-methoxyphenylazoformyl)-phenylalanine as substrate after 5 mins by colorimetry
T1 sequence (P00730 whole entry): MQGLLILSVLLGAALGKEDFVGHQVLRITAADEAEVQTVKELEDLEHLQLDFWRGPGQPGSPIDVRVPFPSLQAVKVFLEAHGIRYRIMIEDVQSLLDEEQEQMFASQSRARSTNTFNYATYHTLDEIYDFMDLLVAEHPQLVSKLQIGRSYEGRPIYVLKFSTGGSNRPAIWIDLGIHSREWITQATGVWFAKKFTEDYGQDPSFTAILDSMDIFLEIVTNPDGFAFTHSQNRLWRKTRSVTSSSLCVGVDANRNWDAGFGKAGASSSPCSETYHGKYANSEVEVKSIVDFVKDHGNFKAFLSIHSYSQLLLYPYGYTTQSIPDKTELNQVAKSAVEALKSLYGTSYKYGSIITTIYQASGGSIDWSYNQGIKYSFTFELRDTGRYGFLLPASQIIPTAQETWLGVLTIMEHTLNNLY
Method in brief: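 Bovine pancreas CPA, 1 U, 25 °C, 200 μL final; inhibitor added from DMSO (typically 1 mM stock, 10 μL) or DMSO alone. Absorbance at 350 nm after 5 min. Curves fitted to %inhibition=[…].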

[1] = target: T2, Carboxypeptidase B2 (Homo sapiens) (UniProt Q96IY4); experiment: Inhibition of carboxypeptidase U at 60 ug/mL
T2 sequence (whole entry): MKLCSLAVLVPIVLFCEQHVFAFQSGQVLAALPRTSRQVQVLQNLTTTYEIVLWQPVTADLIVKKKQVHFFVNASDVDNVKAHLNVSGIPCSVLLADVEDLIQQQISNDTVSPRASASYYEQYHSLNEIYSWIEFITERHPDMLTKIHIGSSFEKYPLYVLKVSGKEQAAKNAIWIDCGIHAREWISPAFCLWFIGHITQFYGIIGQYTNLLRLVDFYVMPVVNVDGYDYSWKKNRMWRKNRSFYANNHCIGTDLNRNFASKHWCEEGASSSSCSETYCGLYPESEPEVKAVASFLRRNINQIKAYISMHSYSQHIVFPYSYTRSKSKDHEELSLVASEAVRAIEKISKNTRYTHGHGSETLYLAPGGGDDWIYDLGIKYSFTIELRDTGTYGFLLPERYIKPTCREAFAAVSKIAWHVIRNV
Method in brief: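 CPU (activated TAFI) assayed with a commercial TAFIa kit per manufacturer's instructions, run like the CPA/chymotrypsin assays; compounds tested up to 60 μg/mL.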

[2] = Inhibition of alpha chymotrypsin using N-benzoyl-L-tyrosine ethyl ester as substrate at 60 ug/mL after 5 mins by colorimetry
Method in brief: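 α-Chymotrypsin, 1 U, 25 °C, in a 10 mm quartz cuvette, 200 μL final; inhibitor from DMSO (typically 1 mM stock, 10 μL) or DMSO alone. Absorbance read at 256 nm after 5 min incubation; tested up to 60 μg/mL.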

[3] = target: T3, Carboxypeptidase A1 (Bos taurus) (UniProt P00730); experiment: Inhibition of bovine pancreas carboxypeptidase A using N-(4-methoxyphenylazoformyl)-phenylalanine as substrate at 30 uM after 5 mins by colorimetry
T3 sequence (whole entry): T1 sequence (P00730 whole entry)

[4] = Solubility of the compound; format: physicochemical

Row | IC50 (Carboxypeptidase A1) [nM] | inhibition [1] | inhibition [2] | inhibition [3] | solubility [4] | Structure (SMILES)
1 |  |  |  | inactive |  | CC[C@H](C)[C@@H]1NC(=O)[C@H](NC(=O)N[C@@H](Cc2ccccc2)C(=O)O)CCCCNC(=O)[C@H](Cc2ccccc2)NC(=O)[C@H]([C@@H](C)CC)NC(=O)[C@H](NC(=O)N[C@@H](Cc2ccccc2)C(=O)O)CCCCNC(=O)[C@H](Cc2ccccc2)NC1=O
2 |  | inactive | inactive | inactive |  | CC[C@H](C)[C@@H]1NC(=O)[C@@H](NC(=O)N[C@@H](Cc2ccccc2)C(=O)O)CCCCNC(=O)[C@H](Cc2ccccc2)NC1=O

Further lines, the molecule ahead of its results:

Row | Structure (SMILES) | IC50 (Carboxypeptidase A1) [nM] | inhibition [1] | inhibition [2] | inhibition [3] | solubility [4]
3 | CC[C@H](C)[C@@H]1NC(=O)[C@H](NC(=O)N[C@@H](Cc2ccccc2)C(=O)O)CCCCNC(=O)[C@H](Cc2ccccc2)NC1=O [NAMALIDE] | 250 | inactive | inactive |  | 
4 | CC[C@H](C)[C@H](NC(=O)[C@@H](CCCCN)NC(=O)N[C@@H](Cc1ccccc1)C(=O)O)C(=O)N[C@@H](Cc1ccccc1)C(N)=O | 4500 | inactive | inactive |  | 
5 | CC[C@H](C)[C@@H]1NC(=O)[C@H](N)CCCCNC(=O)[C@H](Cc2ccccc2)NC1=O |  | inactive | inactive | inactive | 
6 | CC[C@@H](C)[C@@H]1NC(=O)[C@H](NC(=O)N[C@@H](Cc2ccccc2)C(=O)O)CCCCNC(=O)[C@H](Cc2ccccc2)NC1=O |  |  |  | inactive | Insoluble
